TbHK1 inh – Trypanosoma brucei hexokinase 1 inhibitors, primary screen, biochemical, G6PDH-coupled NADH absorbance, MLSCN library | hexokinase 1 [Trypanosoma brucei] | recombinant TbHK1, G6PDH-coupled NADH A340 | inhibition, % at 10 µM | 0.11% of 220,000 active;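 active = inhibition of 50% or more in the single-dose primary screen; inactive = inhibition below 50%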
Hck-Nef inh – inhibitors of Nef-activated human Hck kinase, primary screen, biochemical, Z-Lyte FRET, 384-well, Hck-YEEI; Recombinant Hck-YEEI plus Nef, Z-Lyte FRET kinase assay; inhibition, % at 20 µM; 0.68% of 220,000 active; AID 463187, 2010;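 active = Hck-Nef kinase inhibition above about 50%, limit read from the data; inactive = inhibition below that limit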;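 also: 0% = DMSO with Hck plus Nef and 100% = Hck alone without Nef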
Runt-CBFb FRET – inhibitors of RUNX1 Runt–CBFb binding, primary screen, biochemical, FRET, Cerulean-Runt, Venus-CBFb, uHTS. inhibition, % at 20 µM. AID 1496, 2009. Cerulean-Runt/Venus-CBFb FRET ratio 530/480, 1 h. 0.46% of 220,000 active;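 active = inhibition over about 50% at 20 µM in the single-dose screen, limit read from the data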;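 also: 0% = DMSO wells and 100% = excess unlabeled CBFb competitor control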
Target sequence (Q01196 whole entry, looked up): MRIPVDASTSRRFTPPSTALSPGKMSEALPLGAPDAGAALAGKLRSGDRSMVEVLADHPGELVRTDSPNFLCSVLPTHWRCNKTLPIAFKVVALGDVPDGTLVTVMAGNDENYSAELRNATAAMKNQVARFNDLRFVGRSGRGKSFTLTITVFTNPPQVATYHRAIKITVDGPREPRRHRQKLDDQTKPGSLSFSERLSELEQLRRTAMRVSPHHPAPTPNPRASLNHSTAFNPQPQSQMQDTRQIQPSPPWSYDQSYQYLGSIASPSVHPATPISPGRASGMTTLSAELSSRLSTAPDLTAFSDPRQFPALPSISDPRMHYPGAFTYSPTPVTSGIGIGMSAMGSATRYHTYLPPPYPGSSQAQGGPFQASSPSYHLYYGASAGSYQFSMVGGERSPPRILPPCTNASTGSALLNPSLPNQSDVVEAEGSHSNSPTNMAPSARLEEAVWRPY
Target sequence (Q13951 whole entry, looked up): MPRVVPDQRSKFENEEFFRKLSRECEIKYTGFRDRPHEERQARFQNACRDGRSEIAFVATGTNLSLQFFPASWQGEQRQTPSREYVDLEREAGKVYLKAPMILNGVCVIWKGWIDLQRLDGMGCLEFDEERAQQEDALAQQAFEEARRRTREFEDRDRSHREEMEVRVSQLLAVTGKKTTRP
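Assay system: Cerulean-Runt domain / Medium: Tris 50 mM pH 7.5, KCl, K2SO4, 0.01% BSA / Timing: protein complex preformed 1 h, compound exposure 1 h, room temperature, dark / Measured by: FRET, excitation 422 nm, emission at 530 and 480 nm / Evaluation: loss of energy transfer signal / Control set: 5 µM unlabeled CBFb as full-inhibition high control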
Runt-SMMHC FRET – inhibitors of RUNX1 Runt–CBFb-SMMHC binding, primary screen, biochemical, FRET, Cerulean-Runt, Venus-CBFb-SMMHC, uHTS; Cerulean-Runt/Venus-CBFb-SMMHC FRET ratio 530/480, 1 h; inhibition, % at 20 µM; 0.74% of 220,000 active; AID 1434, 2008;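 active = mean inhibition across duplicate retests at 20 µM reaching about 50%, limit read from the data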;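 also: 0% = DMSO wells and 100% = wells with excess untagged CBFb-SMMHC; inhibitors lower the FRET ratio by blocking Runt binding to CBFb-SMMHC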
RanGTP-Imp inh – inhibitors of RanGTP-importin-beta interaction, primary screen, biochemical, FRET, CFP-Ran, YFP-importin-beta, homogeneous | Ran GTPase (GTP-bound) - importin-beta complex | cell-free CFP-Ran/YFP-importin-beta FRET ratio | inhibition, % (concentration not given with the values) | 1.1% of 300,000 active | AID 2216, 2009;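 active = more than half of the replicate wells show a fall in the fluorescence ratio signal beyond about 16%, limit read from the data, passing the limit was not always enough; inconclusive = exactly half of the replicate wells pass the set limit; inactive = fewer than half of replicates pass the limit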;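 also: 0% = DMSO wells and 100% = Ran loaded with GDP instead of GTP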
The depositor's hits bear a star; ? = inconclusive; nt = no result shown. This is a sample that favours compounds with a hit; in the whole collection about 1.9% have one here.

SMILES	TbHK1 inh	Hck-Nef inh	Runt-CBFb FRET	Runt-SMMHC FRET	RanGTP-Imp inh
Cc1nn(C)c(Cl)c1CN1CCN(C2CCCCC2)C(CCO)C1 (stereo not drawn)	-3.0	18.6	117.5*	-5.0	4.2
Cn1c(SCc2ccccc2F)nnc1-c1cnccn1	5.4	2.1	-1.1	-2.2	-1.0
O=c1c(O)c(-c2cccs2)oc2ccc(Cl)cc12	-4.0	0.5	6.7	57.5*	18.3*
COc1ccc(CCNC(=O)CSc2nnc(CNC(=O)c3cc(OC)c(OC)c(OC)c3)o2)cc1OC	nt	nt	nt	nt	4.3
CC(C)Cn1c(-c2cccs2)nc2nc3ccccc3nc21	-22.0	43.2	45.8	103.6*	8.0
CCNC(=O)/C(C#N)=C/c1c(N2CCN(c3ccccc3)CC2)nc2c(C)cccn2c1=O	nt	nt	nt	nt	20.1*
N=C1/C(=C/c2ccc(-c3cccc(C(=O)O)c3)o2)C(=O)N=C2SC(CC(=O)N3CCOCC3)=NN12	nt	nt	nt	nt	-1.7
Nc1c(-c2ccccc2)c(CN2CCOCC2)nn1-c1ccc(C(=O)O)cc1	37.4	-2.9	-0.6	0.8	31.9*
COc1ccccc1C(=O)NC(=S)Nc1ccccc1N1CCCC1	nt	nt	nt	nt	3.8
CC1(C)CC(=O)C2=C(C1)N(CCN1CCOCC1)C1=C(C(=O)CC(C)(C)C1)C2c1cccc(Cl)c1	-13.9	44.1	nt	-21.1	111.1*
Cc1ccccc1N(CC(=O)NCC1CCCO1)C(=O)CCC(=O)Nc1nccs1 (stereo not drawn)	nt	nt	nt	nt	13.8
CCCn1c(=NC(C)=O)c(C#N)cc2c(=O)n3cccc(C)c3nc21	-0.9	56.5*	nt	nt	nt
O=C1CC(=O)c2c1cccc2[N+](=O)[O-]	4.2	74.9*	26.1	-3.3	nt
CC(=O)NCCn1c(SCC(=O)NC2CCCCC2)nc2ccccc2c1=O	0.0	0.4	0.6	0.2	18.1*
COc1ccccc1NC(=O)c1cc2ccccc2o/c1=N\O	nt	nt	47.6	62.1*	-1.9
Cn1c(/C=C/c2ccc(Cl)cc2)nc2ccccc2c1=O	nt	nt	nt	nt	19.7*
COc1ccc(CC(=O)OCc2nnc(-c3ccccc3)o2)cc1	11.4	12.2	-1.2	1.9	-1.3
Cc1ccc2nc3c(cc2c1)c(NC(=O)C(C)(C)C)nn3CC(C)C	nt	nt	nt	nt	44.5*
CCN(C(=O)c1cccc(F)c1)c1ccccc1C	-5.8	-0.4	-1.0	-3.6	-0.2
CSCc1ccc(C(=O)NC2CC(C)(C)Cc3c2cnn3-c2ccc(F)cc2)o1 (stereo not drawn)	nt	nt	nt	nt	-3.3
COc1ccc(C(=O)CSc2nnc(-c3cc4ccccc4cc3O)n2Cc2ccco2)cc1	4.2	0.6	20.5	6.5	-4.1
COc1ccc(OC)c(-n2nnnc2SCC(=O)NCc2ccc3c(c2)OCO3)c1	0.2	-0.6	-0.4	4.2	0.1
CN1C(=O)/C(=C\C=C2/CCCN2C)N(C)C1=S	-7.5	20.5	-14.2	-31.1	?
O=c1c(O)c(-c2cccs2)oc2ccccc12	-0.8	-6.0	19.3	78.7*	93.4*
CC(=O)NS(=O)(=O)c1ccc(NS(=O)(=O)c2ccc(F)cc2)cc1	1.5	1.8	89.3*	5.7	-1.3
SMILES	TbHK1 inh	Hck-Nef inh	Runt-CBFb FRET	Runt-SMMHC FRET	RanGTP-Imp inh
Oc1ccc2ccccc2c1/C=N/n1cnnc1	-21.6	-3.2	66.7*	115.5*	3.3
COc1ccc(/C=C2/SC(=S)N(c3ccc(S(=O)(=O)Nc4nccs4)cc3)C2=O)cc1	21.2	59.2*	-9.8	-20.9	-5.6
c1cncc(-c2csc(-c3cccnc3)n2)c1	nt	nt	nt	nt	9.5
COc1ccc(CC(=O)O)cc1O	0.1	15.2	3.3	2.0	-4.5
CC1CCN(S(=O)(=O)c2ccc3c(c2)oc(=O)n3CC(=O)N2CCc3ccccc3C2)CC1	-5.8	2.0	-1.6	-4.6	0.5
N#CC1=C(N)SC(N)=C(C#N)C1Cc1ccccc1	-3.1	1.3	21.9	48.7	61.9*
CC(Oc1cc2oc(=O)c3c(c2cc1Cl)CCC3)C(=O)NCCN1CCOCC1 (stereo not drawn)	nt	nt	nt	nt	-0.3
COCCN(CCOC)Cc1c(O)ccc2c3c(c(=O)oc12)CCC3	-26.5	72.0*	43.6	92.6*	-2.0
O=C(CSC1=NS(=O)(=O)c2cc(F)ccc2N1)NCc1ccccc1	nt	nt	nt	nt	4.4
COc1ccc(-c2cc(C(=O)NCc3ccco3)c3ccccc3n2)cc1OC	nt	nt	nt	nt	-0.7
O=C(c1cc2c(=O)n3ccccc3nc2s1)N1CCc2ccccc2C1	-14.2	36.4	18.9	80.8*	-0.6
COc1cc(/C=C(/C#N)c2nc(-c3cc4ccccc4oc3=O)cs2)cc([N+](=O)[O-])c1O	6.6	113.8*	-13.6	-28.9	nt
CCCN(c1ccccc1F)S(=O)(=O)c1cc(-c2cc(C)no2)ccc1OC	nt	nt	nt	nt	6.1
Fc1cccc(CSc2nc3ncccc3[nH]2)c1	-3.6	-0.4	-2.5	3.1	-1.2
COc1ccc(C2=C/C(=C\c3ccccc3OC(C)=O)C(=O)O2)cc1	nt	nt	nt	nt	35.4*
Cc1oc2cc3oc(=O)c(CCC(=O)NCc4ccccn4)c(C)c3cc2c1C	nt	nt	nt	nt	-0.7
N#Cc1c(-c2ccccc2)cc2nc3ccccc3n2c1N	-5.0	4.7	7.2	10.3	17.2*
CCCCn1c(NC(=O)c2ccc(F)cc2)c(C#N)c2nc3ccccc3nc21	nt	nt	nt	nt	17.6*
CCN(CC)CCNC(=O)c1ccc(NC(=O)/C=C/c2ccc3ccccc3n2)cc1	nt	nt	nt	nt	1.6
CCN1CCN(C(=O)c2cc3c(=O)n4ccccc4nc3s2)CC1	nt	nt	nt	nt	12.4
Cc1ccc2cc(CCNC(=O)C3CCCCC3)c(=O)[nH]c2c1C	nt	nt	nt	nt	4.2
O=c1oc(-c2cccs2)nc2scc(-c3cccs3)c12	-6.5	5.2	-6.1	-18.3	-3.1
CCCCn1c(-c2ccc(Cl)cc2)nc2c(=O)n(C)c(=O)[nH]c21	1.6	0.8	24.8	50.2*	nt
